The sample as a whole holds a higher share of hits than the screen did.
KDM4C inh: KDM4C (human) demethylase inhibition; Q9H3R0; GST-KDM4C 2-372, H3K9me3 peptide, LANCE TR-FRET; inhibition, % at 12.5 µM; 0.15% of 96,000 active; AID 720574;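 active = mean replicate inhibition above about 25%, with at least 55% of replicates also reaching it, limit read from the data, passing the limit was not always enough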
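material = GST-tagged GASC-1 (JMJD2C) catalytic fragment, aa 2-372 | amount = enzyme final amount 10 nM | medium = HEPES buffer, pH 7.5, plus ascorbate | also added = H3K9me3 peptide substrate, Fe(II), 2-oxoglutarate | dosing = single dose | times = 30 min demethylation and 1 h detection at room temperature | detection = LANCE TR-FRET | read-out basis = Fall in 671/618 emission ratio as inhibition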
Pf Dd2 growth: P. falciparum Dd2 growth inhibition | SYBR Green, 72 h; active compounds read low | activity change, % at 10 µM | 2.3% of 94,000 active | AID 1159554; in the data active = activity change below about -80%
IDH1 mut inh: blocks human IDH1 R132H reductase activity. 0.18% of 70,000 active. inhibition, % at 10 µM. AID 624101. diaphorase/resazurin fluorescence, 60 min. O75874; in the data active = inhibition above about 34%
Target sequence (O75874 whole entry R132H): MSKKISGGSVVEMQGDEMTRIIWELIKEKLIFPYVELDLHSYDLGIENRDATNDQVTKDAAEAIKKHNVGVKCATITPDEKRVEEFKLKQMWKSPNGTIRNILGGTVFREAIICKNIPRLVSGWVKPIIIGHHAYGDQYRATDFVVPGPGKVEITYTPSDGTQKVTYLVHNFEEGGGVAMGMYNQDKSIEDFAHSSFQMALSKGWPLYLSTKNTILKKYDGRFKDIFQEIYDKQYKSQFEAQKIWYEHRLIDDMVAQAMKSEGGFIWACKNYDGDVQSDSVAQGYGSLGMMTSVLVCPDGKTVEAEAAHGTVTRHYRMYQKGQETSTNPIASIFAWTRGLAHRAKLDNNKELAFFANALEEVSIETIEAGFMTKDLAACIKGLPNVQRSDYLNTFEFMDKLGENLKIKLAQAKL
Hits are given with their value; - = inactive; . = no result shown.

SMILES	KDM4C inh	Pf Dd2 growth	IDH1 mut inh
Cc1ccc(S(=O)(=O)N(C)C[C@@H]2Oc3ccc(NS(=O)(=O)c4ccc(F)cc4)cc3CC(=O)N([C@H](C)CO)C[C@H]2C)cc1	-	-	-
COc1ccc(-c2ccccc2[C@H]2[C@@H](C#N)N(C(=O)NC3CCCC3)[C@H]2CO)cc1	-	-94	.
COc1ccc(S(=O)(=O)Nc2ccc3c(c2)C(=O)N([C@@H](C)CO)C[C@H](C)[C@@H](CN(C)S(=O)(=O)c2ccc(C)cc2)OCCCC[C@H](C)O3)cc1	-	-83	-
C[C@@H]1CN([C@H](C)CO)C(=O)c2cc(NS(=O)(=O)c3ccc(Cl)cc3)ccc2O[C@@H](C)CCCCO[C@@H]1CN(C)S(=O)(=O)c1cccs1	-	-	.
CCCN(C)C[C@H]1OCCCC[C@@H](C)Oc2ccc(NC(=O)c3ccccc3)cc2C(=O)N([C@@H](C)CO)C[C@H]1C	-	-91.4	.
C[C@@H]1CCCCO[C@H](CN(C)S(=O)(=O)c2ccccc2)[C@@H](C)CN([C@H](C)CO)C(=O)c2cc(NC(=O)Nc3cccc4ccccc34)ccc2O1	-	-	-
O=C(C[C@H]1CC[C@@H]2[C@H](COC[C@@H](O)CN2C(=O)Nc2cccc(Cl)c2)O1)NCc1ccccc1F	-	-	.
CCCN(C)C[C@H]1OCCCC[C@@H](C)Oc2ccc(NS(=O)(=O)c3ccc(Cl)cc3)cc2C(=O)N([C@H](C)CO)C[C@@H]1C	-	-	.
Cc1noc(C)c1NC(=O)N[C@H]1CC[C@H](CC(=O)NCc2ccc(Cl)c(Cl)c2)O[C@@H]1CO	-	-	-
C[C@H]1CN([C@@H](C)CO)C(=O)c2c(c3ccccc3n2C)-c2ccccc2CO[C@H]1CN(C)S(=O)(=O)c1cccs1	-	-	-
Cc1ccc(S(=O)(=O)N(C)C[C@@H]2OCCCC[C@@H](C)Oc3ccc(NC(=O)Nc4ccccc4)cc3C(=O)N([C@H](C)CO)C[C@H]2C)cc1	-	-84.8	-
O=C(Cc1cccnc1)N[C@@H]1CC[C@@H](CCNS(=O)(=O)c2ccccc2Cl)O[C@@H]1CO	-	-	-
COc1ccccc1-c1cccc(-c2nc(C(=O)Nc3nccs3)cc3c2[C@H](CCO)N(C(C)=O)C3)c1	-	-95	.
C[C@@H]1CCCCO[C@H](CN(C)C(=O)Cc2ccccc2)[C@@H](C)CN([C@@H](C)CO)C(=O)c2cc(NC(=O)Nc3ccc(C(F)(F)F)cc3)ccc2O1	-	-87.0	-
C[C@H](CO)N1C[C@H](C)[C@@H](CN(C)C(=O)Nc2ccc(C(F)(F)F)cc2)Oc2ccc(NS(C)(=O)=O)cc2C1=O	.	-	.
COc1ccc(NC(=O)N(C)C[C@@H]2Oc3ncc(-c4cccnc4)cc3C(=O)N([C@@H](C)CO)C[C@H]2C)cc1	-	-	-
C[C@H](CO)N1C[C@H](C)[C@@H](CN(C)S(=O)(=O)c2ccccc2)OCc2ccccc2-c2c(n(C)c3ccccc23)C1=O	-	-	.
O=S(c1ccccc1)c1ccc2nnnn2n1 (stereo not given)	.	.	62
CN(C)c1ccc2c(c1)[C@H]1C[C@H](CC(=O)NCc3ccccc3)O[C@@H](CO)[C@H]1O2	36	-	-
C[C@@H]1CCCCO[C@@H](CN(C)S(=O)(=O)c2ccc(F)cc2)[C@@H](C)CN([C@H](C)CO)C(=O)c2cc(NC(=O)Nc3ccc(C(F)(F)F)cc3)ccc2O1	-	-82	.
CO[C@@H]1CN(C)C(=O)c2cc(NC(=O)c3ccccc3)ccc2OC[C@H](C)N(C(C)=O)C[C@H]1C	-	-	-
CO[C@@H]1CN(C)C(=O)c2ccc(NC(=O)Nc3ccc(C(F)(F)F)cc3)cc2OC[C@H](C)NC[C@@H]1C	-	-	-
Cc1ccc(S(=O)(=O)N(C)C[C@@H]2Oc3ccc(NC(=O)CCCCCC(=O)Nc4ccccc4N)cc3CC(=O)N([C@@H](C)CO)C[C@@H]2C)cc1	-	-88	-
CCC(C)C(O)C(C)(O)/C=C/C1=CC2=C(Cl)C(=O)C(C)(O)C(O)C2CO1 (stereo not given)	.	.	-
C[C@@H]1CN([C@H](C)CO)C(=O)Cc2cc(NC(=O)NC3CCCCC3)ccc2O[C@@H]1CN(C)S(=O)(=O)c1ccc(F)cc1	-	-	.
SMILES	KDM4C inh	Pf Dd2 growth	IDH1 mut inh
CCS(=O)(=O)N1CC2(CN(Cc3ccc4c(c3)OCO4)[C@@H](CO)c3[nH]c4cc(OC)ccc4c32)C1	.	-	.
C[C@H](CO)N1C[C@H](C)[C@H](CN(C)C(=O)c2ccc3c(c2)OCO3)Oc2cc(/C=C/c3ccccc3)ccc2S1(=O)=O	-	-83	-
C[C@H]1CN([C@@H](C)CO)C(=O)c2cccc(NC(=O)c3cnccn3)c2O[C@H]1CN(C)C	-	-	-
CNC[C@@H]1Oc2c(NC(=O)C3CC3)cccc2C(=O)N([C@H](C)CO)C[C@@H]1C	-	-	.
O=C(CN1CCOCC1)N[C@H]1CC[C@@H](CCNC(=O)Nc2cc(F)ccc2F)O[C@@H]1CO	-	-	-
COc1ccc(-c2ccccc2[C@@H]2[C@@H](C#N)N(C(=O)NC3CCCCC3)[C@H]2CO)cc1	-	-	.
CCCNC(=O)N1[C@H](C#N)[C@@H](c2ccccc2C2=CCCC2)[C@@H]1CO	-	-89.1	.
C[C@H]1CCCCO[C@H](CN(C)C(=O)Nc2ccc(C(F)(F)F)cc2)[C@@H](C)CN([C@@H](C)CO)C(=O)c2cc(NC(=O)Cc3ccccc3)ccc2O1	-	-89	-
C[C@H](CO)N1C[C@H](C)[C@H](CN(C)Cc2ccc(Cl)c(Cl)c2)Oc2c(NS(=O)(=O)c3ccc(F)cc3)cccc2C1=O	.	-	.
Cc1cccc(S(=O)(=O)N(C)C[C@H]2OCc3ccccc3-c3c(n(C)c4ccccc34)C(=O)N([C@H](C)CO)C[C@H]2C)c1	-	-83.6	-
C[C@@H]1CCCCO[C@@H](CN(C)S(=O)(=O)c2ccccc2)[C@H](C)CN([C@H](C)CO)C(=O)c2cc(NC(=O)Nc3ccc(F)cc3)ccc2O1	-	-	.
COc1cc([C@H]2OC[C@](O)(Cc3ccc(O[C@@H]4O[C@H](CO)[C@@H](O)[C@H](O)[C@H]4O)c(OC)c3)[C@@H]2CO)ccc1O	.	.	-
COCC(=O)N1CC2(C1)CN(Cc1cccc(Cl)c1)[C@H](CO)c1[nH]c3cc(OC)ccc3c12	-	-	.
Cc1ccc(S(=O)(=O)N(C)C[C@@H]2OCCCC[C@@H](C)Oc3ccc(NC(=O)Nc4ccccc4)cc3C(=O)N([C@H](C)CO)C[C@@H]2C)cc1	-	-85.9	.
C[C@H](CO)N1C[C@H](C)[C@@H](CN(C)C(=O)c2cccnc2)Oc2ncc(C3=CCCCC3)cc2C1=O	-	-	-

Bioassay records: PubChem, Broad Institute
